A selection: hits, their analogues and other compounds. The true share with any hit is near 27%.
CYP2C19 activ – increases human CYP2C19 enzyme activity | recombinant CYP2C19, luciferin-H EGE luminescence; hits give high values; 0 = fully inhibited enzyme, 1 = untreated enzyme | activation factor at 5 µM | 96,000 tested, under 10 active | AID 1025;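 active = activation factor of at least 2 at 5 µM in the primary screen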;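 also: 0 = wells with 2.5 mM tranylcypromine and 1 = vehicle-only wells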
Cav3 T inh – blocks human Cav3.2 T-type calcium channel; Cav3.2-expressing cells, Fluo-4 calcium fluorescence FDSS; hits give low values; O95180; actives 4% (n = 100,000); B-score at 10 µM;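 active = single-dose well whose peak fluorescence ratio is a statistical outlier from its plate by either plate-standardised score or position-corrected B-score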
CYP2C19 inhib – inhibitors of human CYP2C19 | P33261 | CYP2C19 Supersomes, luciferin-H EGE luminescence, 30 min | inhibition, % at 5 µM | actives 21% (n = 96,000);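 active = CYP2C19 inhibition above a set limit at 5 µM in the primary screen, cut at about 50% in these data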;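 also: plate controls were negative control wells for no effect and 2.5 mM tranylcypromine positive control for full effect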
Rev-RRE block – disrupts HIV-1 Rev binding to RRE RNA | P05866 | Rev peptide-RRE RNA binding, FRET | inhibition, % at 8 µM | actives 0.79% (n = 97,000) | AID 704;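 active = inhibition above the screen-wide mean plus 3 SD, cut at about 35% in these data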;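 also: 0% = median DMSO wells and 100% = median Neomycin B control wells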
Target sequence (P05866 whole entry, looked up): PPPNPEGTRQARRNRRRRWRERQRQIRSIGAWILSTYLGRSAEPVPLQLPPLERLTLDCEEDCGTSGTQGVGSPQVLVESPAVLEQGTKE
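Test system – labelled RRE RNA duplex and labelled Rev peptide · Signal – fluorescein-to-Cy5 FRET, 480 nm excitation · Evaluation – % inhibition of FRET ratio versus controls · Benchmarks – DMSO low control, neomycin B high control · Incubation – 5 min RNA-compound premix plus 15 min binding step, 25 °C · Medium – HEPES pH 7.5 salt buffer with EDTA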
CYP2C9 inhib – blocks human cytochrome P450 2C9; CYP2C9 Supersomes, luciferin-H conversion, luminescence; inhibition, % at 5 µM; P11712; actives 20% (n = 96,000);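 active = blocking of liver enzyme CYP2C9 beyond about 50% at 5 µM, limit read from the data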
CYP2C9 act – CYP2C9 (human) activation. P11712. recombinant CYP2C9, luciferin-H conversion, luminescence; hits give high values; factor 1 = untreated enzyme, 0 = blocked. activation factor at 5 µM. actives 1.4% (n = 96,000). AID 1024;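 active = activation factor of 2 or more for CYP2C9 at a 5 µM dose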;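 also: 0 = sulfaphenazole-blocked wells and 1 = vehicle-only wells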
The depositor's hits bear a star; / = no result given.

SMILES	CYP2C19 activ	Cav3 T inh	CYP2C19 inhib	Rev-RRE block	CYP2C9 inhib	CYP2C9 act
Cc1ccc(-c2csc(NC(=O)c3ccno3)n2)cc1	0.6	-1.13	38.4	13.7	70.1*	0.3
O=C(Nc1ccn(Cc2c(F)c(F)cc(F)c2F)n1)c1ccc(COc2cc(Cl)ccc2Cl)o1	0.9	-2.65	13.1	7.9	19.3	0.8
COc1cc(/C=N/NC(=Nc2ccc(C)cc2)c2nc3ccccc3s2)ccc1O	0.8	-0.0359	23.9	-2.6	94.2*	0.1
CCOC(=O)c1ccc(NC(=O)c2nn(CC)cc2Br)cc1	0.7	-0.804	30.9	2.7	-45.1	1.5
N#CC1=C(N)SC(N)=C(C#N)C1CCc1ccccc1	0.1	-2.34	85.1*	78.7*	92.1*	0.1
CCC(=O)Nc1nc2cc(OC)ccc2s1	1	0.382	4.8	10.1	16.1	0.8
COc1cc(C)c(CNc2ccc(OC)c(OC)c2)cc1C	0	0.383	97.2*	39.5*	48.4	0.5
c1ccc(OCCOc2ncnc3sccc23)cc1	0.6	0.754	39.8	4.3	19.7	0.8
COc1ccc(S(=O)(=O)c2ccc(O)cc2)cc1	0.3	0.642	70.9*	8.5	-182.9	2.8*
CC(C)(C)OC(=O)N1CCCC1C(=O)NC(Cc1ccccc1)C(=O)O (stereo not given)	1.2	0.32	-20.5	1.0	-29.7	1.3
COC(=O)c1ccc(COc2nc(C)cc(C)c2C#N)o1	0.3	-0.741	70.4*	1.6	23.5	0.8
COc1ccc(-c2nnc(CSc3ncnc4sc5c(c34)CCC5)o2)cc1OC	0.6	/	42.0	/	53.1*	0.5
CCCCNC(=S)NNC(=O)c1nn(C)cc1Cl	/	-0.0696	/	0.9	/	/
CC(C)C(NC(=O)OCc1ccccc1)C(=O)OCC(=O)N1CCCCC1 (stereo not given)	0.5	0.68	45.8	-0.1	26.5	0.7
CCCCCn1c(SCc2cccc(C)c2)nc2c1c(=O)[nH]c(=O)n2C	/	-1.05	/	/	/	/
COc1ccccc1NC(=O)CSc1nnc(C)n1CCc1ccccc1	0.6	0.456	41.0	1.6	52.9*	0.5
Cc1cccc(CN2C(=O)[C@H]3Cc4c([nH]c5ccccc45)C(C)(C)N3C2=O)c1	/	-1.06	/	/	/	/
CCc1nnc(NC(=O)C(C)Sc2ccccc2)s1 (stereo not given)	0.2	0.63	82.6*	0.0	73.8*	0.3
O=C(Nc1nc(-c2cccc([N+](=O)[O-])c2)cs1)C(c1ccccc1)c1ccccc1	0.9	-1.73	10.4	7.0	73.9*	0.3
O=C(c1ccc(Br)s1)N1CCN(C/C=C/c2ccccc2)CC1	0.8	-1.13	18.2	8.8	6.9	0.9
CCOc1ccc(N2CC(C(=O)N3CCc4ccccc4C3)CC2=O)cc1 (stereo not given)	1.1	-0.0956	-5.9	1.7	46.8	0.5
O=C(NC1CCCC1)C(c1cccs1)N(C(=O)c1ccco1)c1ccc2c(c1)OCO2 (stereo not given)	/	0.232	/	1.6	/	/
CCc1ccccc1NC(=O)CSc1nnc(Cn2nnc3ccccc32)n1C	/	0.692	/	10.4	/	/
Cc1ccc(C2N(c3cccc(Cl)c3)C(=O)C3CCCN32)o1 (stereo not given)	0.9	/	6.2	6.5	-5.5	1.1
CCn1c(=NC(=O)CN2C(=O)CCC2=O)sc2c(C)cc(C)cc21	0.8	0.337	16.7	5.2	-75.9	1.8
Cc1cc(C)c2cc(CN(Cc3nnnn3C3CCCCC3)CC3CCCO3)c(=O)[nH]c2c1 (stereo not given)	0.1	-1.33	85.8*	-2.1	55.2*	0.4
COc1cccc(-c2cc(C(=O)Nc3nc4ccccc4s3)c3ccccc3n2)c1	0.8	-1.56	21.5	6.5	50.6*	0.5
O=C(C1CCCN(S(=O)(=O)c2ccc(Cl)cc2)C1)N(Cc1cccs1)C1CC1 (stereo not given)	0.3	-5.59*	68.8*	/	13.0	0.9
COc1ccc(S(=O)(=O)NC(C)C(=O)Nc2ccccc2C(F)(F)F)cc1 (stereo not given)	0.7	0.574	33.1	2.4	-25.0	1.3

Bioassay records as filed in PubChem.
